# Source: PubChem BioAssay (several laboratories)
# This excerpt belongs to a sample that is enriched for hits.
# T cruzi repl = inhibitors of intracellular T. cruzi growth, primary screen, luminescence, NIH3T3 host cells | T. cruzi beta-gal in NIH3T3, 90 h | inhibition, % (concentration not given with the values) | hit rate 1.4% among 300,000 | AID 1885, 2009;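 active = mean inhibition across valid replicates above about 55%, limit read from the data; inconclusive = mean below that limit but half or more replicates reach it; inactive = mean below it, under half of replicates reach it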;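 note: signal also drops with host cell toxicity which is not excluded here; higher percent means less beta-gal luminescence so fewer parasites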
#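 Assay system: NIH/3T3 host cells with β-galactosidase reporter T. cruzi; input: 5,000 host fibroblasts per well; compound: single 50 nL compound addition per well in DMSO; timing: ≥90 h infection period, 3 h prior cell attachment; measured by: GalScreen β-gal luminescence, detergent lysis, 60 min; evaluation: percent inhibition of parasite-derived β-gal signal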
# CHOP inh = inhibitors of CHOP promoter induction, primary screen, cell-based, unfolded protein response, luciferase reporter | CHO-K1 CHOP-promoter luciferase, tunicamycin-induced, 15-18 h | inhibition, % at 10 µM | AID 2732, 2010 | hit rate 3.8% among 220,000;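 active = compounds that reduced the stress-induced luciferase reporter signal by more than about 70% of percent inhibition, limit read from the data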
# UPR CHOP act = activators of apoptotic CHOP UPR arm, primary screen, cell-based, CHO-CHOP luciferase reporter, luminescence, uHTS | UPR activation; percent of tunicamycin response over DMSO baseline | activation, % at 10 µM | hit rate 0.34% among 330,000 | AID 449763, 2010;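 active = at 10 µM dose, activation of 40% or more, normalized to positive control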
#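 System: CHO-CHOP luciferase reporter cell line | Buffer or medium: F12 medium containing 10% fetal bovine serum | Doses: One dose, 10 µM in 0.5% DMSO | Times: 6 h compound exposure at 37 °C after overnight seeding | Signal: Luciferase luminescence | Read-out: % activation vs tunicamycin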
# Dynein transport = inhibitors of GR-EGFP nuclear translocation, primary screen, dynein cargo transport inhibitor project, imaging, high-content, 3617.4 mouse cells | test concentration mostly 20 µM; stimulated with dexamethasone, 1 µM; hits give low values | hit rate 0.47% among 220,000 | z-score, hits read low | AID 1381, 2008;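 active = plate z-score of nuclear minus cytoplasmic receptor signal below a set negative limit, without overly bright fluorescence or cell loss, cut at about -3.5 in these data, passing the limit was not always enough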;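 note: z-score of nuclear minus cytoplasmic ring GR-EGFP intensity difference per well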
#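 medium = tetracycline-free induction medium containing charcoal-stripped FBS | also added = 1.0 µM final dexamethasone stimulus | schedule = 48 h induction, 1 h compound, 30 min dex at 37 °C | technique = fixed, Hoechst-stained cells imaged at 10x for EGFP | measure = GR-EGFP nuclear translocation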
# L major viab = Leishmania major promastigote growth inhibition, primary screen; Leishmania major promastigotes, resazurin fluorescence viability; inhibition, % at 10 µM; hit rate 9% among 200,000; in the data active = inhibition above about 50%;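 note: promastigotes grown with compound for 44 hours at 28 °C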
# XBP1 UPR activ = activators of adaptive XBP1 UPR arm, primary screen, cell-based, CHO-XBP1 luciferase reporter, luminescence, uHTS | IRE1-XBP1 UPR activation; percent of tunicamycin response, DMSO as zero | activation, % at 20 µM | AID 463104, 2010 | hit rate 0.33% among 330,000;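 active = versus positive control, 20 µM dose yields 30% or more activation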
#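 Material: CHO-XBP1 cells stably carrying IRE1-XBP1-driven luciferase reporter | Medium: F12 with 10% serum | Compound dosing: 20 µM single concentration, DMSO 1% | Incubation: Overnight seeding at 37 °C, 6 h compound treatment at 37 °C | Detection: Steady-Glo luminescence read | Read-out basis: % activation of reporter signal versus tunicamycin and DMSO controls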
# CHOP confirm = retest of CHOP induction inhibitors, confirmation, cell-based | shares compounds with CHOP inh | CHO-CHOP promoter luciferase reporter, tunicamycin-induced, luminescence | inhibition, % at 10 µM | hit rate 45% among 2,100 | AID 504437, 2011;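 active = mean of three repeat readings of reporter signal inhibition above a set limit, cut at about 70% in these data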
# A number is an active result; i = inactive; ? = inconclusive; nt = no result shown.
SMILES,T cruzi repl,CHOP inh,UPR CHOP act,Dynein transport,L major viab,XBP1 UPR activ,CHOP confirm
CCOC(=O)c1c(/N=C/N(C)C)sc(/C=N/Nc2ccccc2)c1-c1ccccc1Cl,i,i,i,i,i,i,nt
O=S(=O)(Nc1ccc(Cc2ccncc2)cc1)c1ccc(Cl)c(Cl)c1,i,103,i,i,74,i,i
CC1(C)CC(=O)C/C(=N/Nc2nc3ccccc3s2)C1,i,i,i,i,i,i,nt
CCOc1cc(/C=N/NC(=O)c2ccncc2)ccc1OC(=O)c1ccccc1,i,nt,i,nt,nt,i,nt
Clc1ccccc1CN1CCN(c2ncccn2)CC1,i,nt,i,nt,nt,i,nt
Cc1cccc2cc(C#N)c(NCCCNS(=O)(=O)c3ccc(Cl)cc3)nc12,i,104,i,i,nt,i,i
Cc1ccc(OCC(=O)NCc2n[nH]c(=O)c3ccccc23)cc1,i,nt,i,nt,nt,i,nt
Cc1[nH]c2ccccc2c1/C=N/NC(=O)CCC(=O)NCc1ccccc1,i,i,i,i,i,i,nt
CCOc1ccccc1NC(=O)CCS(=O)(=O)c1ccc2c(c1)CCN2C(C)=O,i,nt,i,nt,nt,i,nt
O=C(CNc1cccc(C(F)(F)F)c1)N/N=C/c1cccc(Br)c1,i,99,i,i,i,i,108
CSCCC(NS(=O)(=O)c1ccc(Cl)cc1)C(=O)OCc1cccc(Cl)c1 (stereo unspecified),i,106,i,i,97,i,i
CCOc1ccc(CN2CCN(Cc3cnn(CC)c3C)CC2CCO)cc1 (stereo unspecified),i,i,i,i,i,i,nt
CCc1ccc2c(c1)C(c1ccc([N+](=O)[O-])cc1)=NNC(c1ccc(C)cc1)=N2,i,97.2,i,i,85.0,i,83.0
O=C(NCC(=O)N(c1cccc(F)c1)C(C(=O)NC1CCCC1)c1cccnc1)c1cccs1 (stereo unspecified),i,i,i,i,i,i,nt
CC(=O)Nc1ccc(-c2nnc(SCC(=O)c3ccc4c(c3)Cc3ccccc3-4)n2C)cc1,i,105,i,i,i,i,i
Cc1cccc(CN2CCCC(C(=O)N3CCCCC3)C2)c1 (stereo unspecified),i,nt,i,nt,nt,i,nt
CC(C)(NO)/C(=N/O)c1ccc(Br)cc1,i,108.3,i,i,i,i,i
N/C(=N\c1nc(CSc2nc3ccccc3s2)cc(=O)[nH]1)Nc1ccc(F)cc1,i,99,i,i,nt,i,i
CC(C)c1ccc(C2C3CSCC=C3C(C#N)=C(N)C2(C#N)C#N)cc1 (stereo unspecified),i,106,i,i,98,i,122
O=C(N/N=C/c1ccccn1)c1ccc(N/N=C/c2ccccn2)cc1,i,i,i,i,i,i,nt
COc1cc2cc(NC(C)=O)cc(NCc3ccccc3)c2cc1OC,i,nt,i,nt,nt,i,nt
O=C(CCCOc1ccccc1)N1CCN(c2ccccc2)CC1,i,i,i,i,i,i,nt
Cc1cc[n+]2n1CC(O)C2 (stereo unspecified),i,i,i,i,nt,i,nt
O=C(N/N=C/c1cccc(F)c1)c1c(O)c2ccccc2[nH]c1=O,i,104.4,nt,i,i,nt,92.7
CC(C)(C)NC(=O)COc1ccc(CNCc2ccccn2)cc1,i,i,i,i,i,i,nt
SMILES,T cruzi repl,CHOP inh,UPR CHOP act,Dynein transport,L major viab,XBP1 UPR activ,CHOP confirm
CCOC(=O)c1sc(NC(=S)NC(=O)CC(C)C)cc1C,i,107,i,i,i,i,i
Cc1c(-c2ccc(Br)cc2)nc2ccccn12,i,i,i,i,i,i,nt
Cc1cccc(N2CCN(C(=O)c3c(C)nn(Cc4ccccc4Cl)c3C)CC2)c1C,i,102.6,i,i,i,i,86.2
Cc1ccc(C(C)C)c(OCC(=O)N/N=C/C2CCCCC2)c1,i,100.8,i,i,i,i,70.5
C=CCOc1ccc(CN(C)CC(O)COc2cccc3ccccc23)cc1 (stereo unspecified),i,nt,i,nt,nt,i,nt
Cn1c(C(=O)OC(C(=O)NCc2ccco2)c2ccncc2)cc2sccc21 (stereo unspecified),i,i,i,i,i,i,nt
CCCCCCCC(=O)N/N=C/c1ccc(Br)cc1,i,97,i,i,i,i,132
NC(=O)c1ccc(/C=N/O)[n+](Cc2ccccc2)c1,i,nt,i,nt,nt,i,nt
Cc1cc(Nc2ccc([N+](=O)[O-])cc2)nc2ccccc12,i,i,i,i,i,i,nt
Cc1cc(/C=C(\C#N)C(=O)NCc2ccco2)c(C)n1-c1cccnc1,i,i,i,i,nt,i,nt
O=C(N/N=C/c1ccc(F)cc1)c1c(O)c2ccccc2[nH]c1=O,i,100.6,i,i,i,i,72.4
O=C(Nc1ccccc1-c1nc2ccccc2[nH]1)c1sc2ccccc2c1Cl,60,97,i,i,i,i,106
CCOC(=O)c1sc(NC(=O)Nc2ccc(Cl)cc2)cc1C,65,108,i,i,89,i,i
COc1ccc(OC)c(-c2csc(N3CCC(c4ccccc4)CC3)n2)c1,i,i,i,i,i,i,nt
Oc1ccc(Nc2nnc(-c3ccc(O)cc3)c3ccccc23)cc1,i,i,i,i,i,i,nt
Cc1ccc(C)c(NC(=O)COC(=O)CCC(=O)c2cccs2)c1,i,i,i,i,i,i,nt
CC(C)Oc1cc(NC(=O)CS(=O)CC(=O)Nc2cccc(C(F)(F)F)c2)c(Cl)cc1Cl (stereo unspecified),i,107.3,i,i,i,i,120.1
Cc1nc2ccc(NC(=O)c3ccc(C)c(S(=O)(=O)N4CCOCC4)c3)cc2s1,nt,nt,i,nt,nt,i,nt
Cc1cc(C)nc(/N=C(\N)Nc2ccc(C(C)C)cc2)n1,i,i,i,i,nt,i,nt
CNC(=O)NC(=O)C(C)OC(=O)c1oc2ccccc2c1CSc1ccc(Cl)cc1 (stereo unspecified),i,98,i,i,i,i,99
C=CCn1c(=O)c(C(=O)Nc2ccccc2O)c(O)c2ccccc21,i,104,i,i,i,i,i
COc1ccc2cc(C(=O)N/N=C/c3sc4ccccc4c3O)ccc2c1,i,97,i,i,i,i,i
